Holding throughout (format): functional
Test [1] is filed under the species Rattus norvegicus. Description: Hypolipidemic activity expressed as percentage decrease in triglyceride in rat, at dosage of 50 mg for 7 days. In short, it runs like this:
(§1)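 Male Sprague-Dawley rats, 4 weeks old, kept on CE-2 chow for at least 1 week, then grouped (generally five per group). Compound was mixed into CE-2 powder and fed ad libitum for the stated period; controls received plain CE-2 powder. Diet level is given as mg/100 g (mg%), about equal to mg/kg/day. Total serum triglyceride was measured by the Ryan and Rasho method and reported as percent depression versus control group mean. Significance was p < 0.05.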

For test [2], the species on record is Rattus norvegicus. Nature of the test: Tested for the hypolipidemic activity, expressed as percent decrease in serum cholesterol in rat, at dosage of 50 mg for 7 days. In short, it runs like this:
(§2)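 Male Sprague-Dawley rats, 4 weeks old, kept on CE-2 chow for at least 1 week, then grouped (generally five per group). Compound was mixed into CE-2 powder and fed ad libitum for the stated period; controls received plain CE-2 powder. Diet level is given as mg/100 g (mg%), about equal to mg/kg/day. Total serum cholesterol was measured by the Zak et al. method and reported as percent depression versus control group mean. Significance was p < 0.05.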

Test [3] is filed under the species Rattus norvegicus. Nature of the test: Hypolipidemic activity, expressed as percent decrease in serum cholesterol in rat, at dosage of 100 mg for 7 days by Zak et al method. In short, it runs like this:
as §2

Test [4] deals with Rattus norvegicus. Description: In vivo hypolipidemic activity, expressed as percent decrease in Triglyceride in rat, at dosage of 100 mg for 7 days. In short, it runs like this:
as §1

As to `CCCCCCCCCCCCCCOc1ccc(/C=C(\C)C(=O)OCC(COC(=O)c2cccnc2)OC(=O)c2cccnc2)cc1` (centres undefined), the Decrease turned out to be 17% in test [1] and 7% in test [2].
On the same counts, the results for `CCCCCCCCCCCCCCOc1cccc(/C=C(\C)C(=O)O)c1` are -11% and -1%.
On the same counts, the results for `CCCCCCCCCCCCCCOc1ccc(/C(C)=C/C(=O)O)cc1` are 41% and 5%.
On the same counts, the results for `CCCCCCCCCCCCOc1ccc(/C=C/C(=O)OCCCl)cc1` are 46% and 16%.
Turning to `CCCCCCCCOc1ccc(/C=C/C(=O)OCCCl)cc1`, the Decrease in test [3] is 5%.
As to `CCCCCCCCCCCCCCCCCCOc1ccc(/C=C/C(=O)O)cc1`, the figures for the Decrease in test [1] and in test [2] were 9% and 0%, respectively.
On the same counts, the results for `CCCCCCCCCCCCOc1ccc(/C=C(\C)C(=O)OCC2COC(C)(C)O2)cc1` (centres undefined) are 41% and 16%.
On the same counts, the results for `CCCCCCCCCCCCCCOc1ccc(/C=C/C(=O)O)cc1` are 0% and 7%.
On the same counts, the results for `CCCCCCCCOc1ccc(/C=C/C(=O)OCCOC(=O)/C=C/c2ccc(OCCCCCCCC)cc2)cc1` are 9% and 4%.
In the case of `CCCCCCCCCCCCCCCCOc1ccc(/C=C/C(=O)OCCS(=O)(=O)[O-])cc1.[Na+]`, the Decrease in test [4] came out at 47%; in test [3], 17%.
As for `CCCCCCCCCCCCCCOc1ccc(/C=C/C(=O)OCCO)cc1`, the Decrease in test [1] stood at 24%; in test [2] it was 10%.
On the same counts, the results for `CCCCCCCCCCCCOc1ccc(/C=C(\C)C(=O)OCc2cccnc2)cc1` are 60% and 24%.
On the same counts, the results for `CCCCCCCCCCCCCCOc1ccc(/C=C(\C)C(=O)OCC2COC(C)(C)O2)cc1` (centres undefined) are 2% and 9%.
Consider `C/C(=C\c1ccc(-c2ccc(Cl)cc2)cc1)C(=O)OCC(O)CO` (centres undefined), for which the Decrease in test [1] worked out at 18%; in test [2] it was 11%.
On the same counts, the results for `CCCCCCCCCCCCCOc1ccc(/C=C(\C)C(=O)O)cc1` are -4% and 13%.
As to `C=C(C)C(=O)OCCOC(=O)/C=C/c1ccc(OCCCCCCCC)cc1`, the results for the Decrease in test [4] and in test [3] were -11% and 16%, respectively.
For `CCCCCCCCCCCCOc1ccc(/C=C/C(=O)OCC(O)CO)cc1` (centres undefined), the Decrease worked out at 38% in test [1] and 17% in test [2].
In the case of `CCCCCCCCCCCCOc1ccc(/C=C/C(=O)O)cc1`, the Decrease in test [1] came to 52%; in test [2] it was 15%.
For the compound `CCCCCCCCCCCCCCCCOc1ccc(/C=C/C(=O)OCCBr)cc1`, the Decrease in test [4] is listed as 6%; in test [3], 7%.
Turning to `CCCCCCCCCCCCCCCCCCOc1ccc(/C=C/C(=O)OCCCCl)cc1`, the Decrease in test [1] is 3%; in test [2], 9%.
On the same counts, the results for `CCCCCCCCCCOc1ccc(/C=C(\C)C(=O)OCC(O)CO)cc1` (centres undefined) are 52% and 10%.
Regarding `CCCCCCCCCCCCCOc1ccc(/C=C(\C)C(=O)OCC(O)CO)cc1` (centres undefined), the Decrease in test [1] is on record as 53%; in test [2], 30%.
With `COc1ccc(/C=C/C(=O)OCCCl)cc1`, the Decrease in test [3] came to 0%.
As for `CCCCCCCCCCCCCCOc1ccc(/C=C(\C)C(=O)OC)cc1`, the figures for the Decrease in test [1] and in test [2] were 44% and 10%, respectively.
Consider `CCCCOc1ccc(/C=C/C(=O)OCCBr)cc1`, for which the values for the Decrease in test [4] and in test [3] were 26% and 9%, respectively.
As to `CCCCCCCCCCOc1ccc(/C=C/C(=O)O)cc1`, the Decrease is 18% in test [1] and 9% in test [2].
On the same counts, the results for `CCCCCCCCCCCCCCOc1ccc(/C=C(\C)C(=O)OCC(O)COC(=O)c2cccnc2)cc1` (centres undefined) are 33% and 4%.
On the same counts, the results for `CCCCCCCCCCCCOc1ccc(/C=C(\C)C(=O)OCCCl)cc1` are 42% and 21%.
On the same counts, the results for `C=C(C)C(=O)OCCOC(=O)/C=C/c1ccc(OCCCCCCCCCCCC)cc1` are 34% and 13%.
On to `C=C(C)C(=O)OCCOC(=O)/C=C/c1ccc(OCCCC)cc1`, for which the results for the Decrease in test [1] and in test [2] were 17% and 9%, respectively.
`CCCCCCCCCCCCCCCCCCOc1ccc(/C=C(\C)C(=O)OCCCCl)cc1`: the Decrease in test [1] was 11%; in test [2], 0%.
On the same counts, the results for `CCCCCCCCCCCCCCCCCCOc1ccc(/C=C(\C)C(=O)OCCCO)cc1` are 14% and 13%.
`C=CC(=O)OCCOC(=O)/C=C/c1ccc(OCCCCCCCCCCCCCCCC)cc1`: the Decrease in test [3] is listed as 6%.
As for `C/C(=C\c1ccc(-c2ccccc2)cc1)C(=O)OCC(O)CO` (centres undefined), the Decrease in test [1] is reported as -17%; in test [2], 16%.
On the same counts, the results for `CCCCCCCCCCCCCCCCOC(=O)/C=C/c1ccc(OCCCCCCCCCCCCCCCC)cc1` are 27% and 11%.
On the same counts, the results for `CCCCCCCCCCOc1ccc(/C=C/C(=O)OCC(O)CO)cc1` (centres undefined) are 14% and -3%.
For `C=C(C)C(=O)OCCOC(=O)/C=C(\C)c1ccc(OCCCCCCCCCCCCCCCC)cc1`, the Decrease in test [4] was found to be 12%; in test [3] it was 11%.
Regarding `C=COC(=O)/C=C/c1ccc(OCCCCCCCC)cc1`, in test [3], the Decrease is reported as -6%.
As to `CCCCCCCCCCCCCCCCOc1ccc(/C=C(\C)C(=O)OCC2COC(C)(C)O2)cc1` (centres undefined), the results for the Decrease in test [1] and in test [2] were 3% and 1%, respectively.
On to `CCCCCCCCOc1ccc(/C=C(\C)C(=O)OCC(O)CO)cc1` (centres undefined), for which the figures for the Decrease in test [1] and in test [2] were 21% and 8%, respectively.
On the same counts, the results for `CCCCCCCCCCCCCCCCOc1ccc(/C=C/C(=O)OCC(COC(=O)CCC)OC(=O)CCC)cc1` (centres undefined) are 36% and 8%.
On the same counts, the results for `CCCCCCCCCCCCCCOc1ccc(/C=C(\C)C(=O)OCCOC(=O)/C(C)=C/c2ccc(OCCCCCCCCCCCCCC)cc2)cc1` are -9% and -1%.
On the same counts, the results for `CCCCCCCCOc1ccc(/C=C(\C)C(=O)OCc2ccccc2)cc1` are 18% and 5%.
For `CCCCCCCCCCCCCCCCCCOc1ccc(/C=C(\C)C(=O)OCC(O)CO)cc1` (centres undefined), the Decrease in test [1] is reported as 3%; in test [2], -1%.
As to `CCCCCCCCCCCCCCOc1ccc(/C=C(\C)C(=O)OCC(O)COC(=O)/C(C)=C/c2ccc(OCCCCCCCCCCCCCC)cc2)cc1` (centres undefined), the Decrease in test [1] and in test [2] was 6% in each case.
For the compound `CCCCCCCCCCCCOc1ccc(/C=C(\C)C(=O)OCC(COC(=O)c2ccccc2)OC(=O)c2ccccc2)cc1` (centres undefined), the Decrease is on record as 47% in test [1] and 3% in test [2].
On the same counts, the results for `CCCCCCCCCCCCCCOc1ccc(/C=C(\C)C(=O)OCC(COC(C)=O)OC(C)=O)cc1` (centres undefined) are 41% and 4%.
For `CCCCCCCCCCCCCCOc1ccc(/C=C/C(=O)OCC(O)CO)cc1` (centres undefined), the Decrease is 24% in test [1] and 26% in test [2].
On the same counts, the results for `CCCCCCCCCCCCCCOc1ccc(/C=C(\C)C(=O)OC(CO)CO)cc1` are 38% and 9%.
On the same counts, the results for `CCCCCCCCCCOc1ccc(/C=C(\C)C(=O)O)cc1` are 43% and 16%.
On the same counts, the results for `CCCCCCCCCCCCCCOc1ccc(/C=C/C(=O)OCCCl)cc1` are -1% and 11%.
Consider `CCCCCCCCOc1ccc(/C=C(\C)C(=O)O)cc1`, for which the Decrease is reported as 8% in test [1] and 10% in test [2].
On to `CCCCOc1ccc(/C=C/C(=O)OCCO)cc1`, for which the Decrease in test [4] was found to be 26%; in test [3], 9%.
Turning to `CCCCCCCCCCCCCCOc1ccccc1/C=C(\C)C(=O)O`, the values for the Decrease in test [1] and in test [2] were 7% and -9%, respectively.
`CCCCCCCCCCCCCCCCOc1ccc(/C=C(\C)C(=O)Oc2ccccc2)cc1`: the Decrease in test [1] is recorded as 46%; in test [2], 12%.
With `O=C(/C=C/c1ccc(OCc2ccccc2)cc1)OCCCl`, the Decrease in test [3] is recorded as -3%.
Take `CCCCCCCCCCCCCCCCCCOc1ccc(/C=C(\C)C(=O)O)cc1`: the values for the Decrease in test [1] and in test [2] were -54% and -12%, respectively.
Consider `CCCCCCCCCCCCOc1ccc(/C=C(\C)C(=O)OCCS(=O)(=O)[O-])cc1.[Na+]`, for which the Decrease in test [1] came out at 63%; in test [2], 27%.
On the same counts, the results for `CCCCCCCCCCCCCCCCOc1ccc(/C=C(\C)C(=O)OCC(COC(=O)/C(C)=C/c2ccc(OCCCCCCCCCCCCCCCC)cc2)OC(=O)/C(C)=C/c2ccc(OCCCCCCCCCCCCCCCC)cc2)cc1` (centres undefined) are 9% and 0%.
On the same counts, the results for `C=C(C)C(=O)OCCOC(=O)/C(C)=C/c1ccc(OCCCCCCCCCCCC)cc1` are 43% and 17%.
On the same counts, the results for `CCCCCCCCCCCCCCOc1ccc(/C=C(\C)C(=O)OCCN(C)C)cc1.Cl` are 35% and 8%.
Regarding `CCCCCCCCCCCCCCOc1ccc(/C=C(\C)C(=O)OCC(O)CO)cc1` (stereo in doubt; 98), the Decrease in test [1] is listed as 9%; in test [2] it was -2%.

For the origin of these results see ChEMBL document CHEMBL1121524, “Studies of hypolipidemic agents. 1. Synthesis and hypolipidemic activities of alkoxycinnamic acid derivatives” (1980).
